Experiments:
[1] = AUC (0 to 8 hrs) in human plasma at 500 mg, po, bid for 3 to 5 days; assay type: ADME, organism-based; design: dose 500 mg, time < 8 hr, route oral
Outline: (§1)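 Oral clarithromycin 500 mg b.i.d. for 3-5 days, starting 12 h after a single 250 mg dose; last dose given supervised on the morning of day 2 after a baseline blood draw and a 2-h trough dialysate. Sampling as on day 1: microdialysis of muscle and adipose tissue plus venous plasma over 8 h, HPLC. Dialysate concentrations corrected for individual recovery.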

[2] = Ratio of AUC (0 to 24 hrs) in fasting human interstitial-space fluid of skeletal muscle to free AUC (0 to 24 hrs) in fasting human plasma at 250 mg, po; assay type: ADME, organism-based; settings: read-out: Ratio AUC
Outline: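 AUC0-8, AUC0-12 and AUC0-24 by the linear trapezoidal rule. Values at 12 h and 24 h extrapolated as C8 x e^(-kel x t) from the 8-h concentration. At steady state, AUC0-24 = AUC0-12 x 2. Tissue-to-free-plasma ratios use free plasma AUC, from each subject's own protein binding.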

[3] = Ratio of AUC (0 to 24 hrs) in human interstitial-space fluid of subcutaneous adipose tissue to free AUC (0 to 24 hrs) in human plasma at 500 mg, po bid
[4] = AUC (0 to 8 hrs) in human interstitial-space fluid of skeletal muscle at 500 mg, po, bid for 3 to 5 days; assay type: ADME, organism-based, Muscle tissue; design: dose 500 mg, time < 8 hr, route oral; outline: as §1
[5] = AUC (0 to 8 hrs) in fasting human plasma at 250 mg, po; assay type: ADME, organism-based; design: dose 250 mg, time < 8 hr, route oral
Outline: (§2)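 Healthy male volunteers aged 25-37 y, fasting; single oral 250 mg tablet after 60-min probe equilibration. Microdialysis probes in skeletal muscle and subcutaneous adipose tissue, perfused with Ringer's at 1.5 µl/min; dialysate and antecubital venous blood sampled every 20 min to 4 h, then every 30 min to 8 h. HPLC assay. Interstitial concentration = 100 x Cdialysate/recovery.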

[6] = AUC (0 to 24 hrs) in human interstitial-space fluid of subcutaneous adipose tissue at 500 mg, po, bid for 3 to 5 days; assay type: ADME, organism-based; outline: as §1
[7] = AUC (0 to 24 hrs) in human plasma at 500 mg, po, bid for 3 to 5 days; assay type: ADME, organism-based; design: time < 24 hr, dose 500 mg, route oral; outline: as §1
[8] = Tmax in human interstitial-space fluid of skeletal muscle at 500 mg, po, bid for 3 to 5 days; assay type: ADME, organism-based, Muscle tissue; outline: as §1
[9] = AUC (0 to 8 hrs) in human interstitial-space fluid of subcutaneous adipose tissue at 500 mg, po, bid for 3 to 5 days; assay type: ADME, organism-based; outline: as §1
[10] = Protein binding in human plasma at 500 mg, po bid for 3 to 5 days; assay type: ADME, organism-based; settings: read-out: PPB (converted)
Outline: (§3)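 Plasma ultrafiltration done for each volunteer on samples taken 80 and 180 min post-dose, after both the single dose and at steady state. 300 µl aliquots spun through 5,000-MW-cutoff regenerated-cellulose filters at 5,000 x g, 30 min, ambient temperature. Ultrafiltrate concentrations corrected for 5% mean membrane binding. Binding (%) = 100 - 100 x Cultrafiltrate corr/Cplasma total.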

[11] = tested on: Homo sapiens; test: Free Cmax in human plasma at 500 mg, po, bid for 3 to 5 days; assay type: ADME, organism-based; settings: in vivo
Outline: (§4)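 Free plasma concentrations obtained by applying each volunteer's measured protein binding to total plasma concentrations, measured by HPLC after the 250 mg single dose or the 500 mg b.i.d. steady-state dose, with sampling over 8 h.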

[12] = AUC (0 to 24 hrs) in fasting human plasma at 250 mg, po; assay type: ADME, organism-based; design: dose 250 mg, time < 24 hr, route oral; outline: as §2
[13] = tested on: Homo sapiens; test: Free AUC (0 to 24 hrs) in human plasma at 500 mg, po, bid for 3 to 5 days; assay type: ADME, organism-based; settings: in vivo; outline: as §4
[14] = Tmax in fasting human plasma at 250 mg, po; assay type: ADME, organism-based; outline: as §2
[15] = Terminal half life in human interstitial-space fluid of skeletal muscle at 500 mg, po, bid for 3 to 5 days; assay type: ADME, organism-based, Muscle tissue; settings: read-out: beta t1/2 (converted); outline: as §1
[16] = Cmax in fasting human interstitial-space fluid of subcutaneous adipose tissue at 250 mg, po; assay type: ADME, organism-based; outline: as §2
[17] = Tmax in fasting human plasma unbound fraction at 250 mg, po; assay type: ADME, organism-based; outline: as §4
[18] = Cmax in human interstitial-space fluid of subcutaneous adipose tissue at 500 mg, po, bid for 3 to 5 days; assay type: ADME, organism-based; outline: as §1
[19] = Tmax in human plasma unbound fraction at 500 mg, po, bid for 3 to 5 days; assay type: ADME, organism-based; outline: as §4
[20] = tested on: Homo sapiens; test: Free AUC (0 to 8 hrs) in human plasma at 500 mg, po, bid for 3 to 5 days; assay type: ADME, organism-based; settings: in vivo; outline: as §4
[21] = tested on: Homo sapiens; test: Volume of distribution at terminal phase in fasting human plasma at 250 mg, po; assay type: ADME, organism-based; settings: in vivo
Outline: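 Single oral 250 mg tablet given to fasting healthy male volunteers (n=7, 25–37 y). Venous plasma (lithium heparin) was sampled every 20 min over 0–4 h and every 30 min over 4–8 h, then analysed by reverse-phase HPLC. Vz = dose × F/(AUC0-∞ × kel), with bioavailability F set at 55%. AUC was calculated by the linear trapezoidal rule.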

[22] = AUC (0 to 8 hrs) in fasting human interstitial-space fluid of subcutaneous adipose tissue at 250 mg, po; assay type: ADME, organism-based; outline: as §2
[23] = Tmax in fasting human interstitial-space fluid of skeletal muscle at 250 mg, po; assay type: ADME, organism-based, Muscle tissue; outline: as §2
[24] = tested on: Homo sapiens; test: Free Cmax in fasting human plasma at 250 mg, po; assay type: ADME, organism-based; settings: in vivo; outline: as §4
[25] = tested on: Homo sapiens; test: Volume of distribution at steady state in human plasma at 500 mg, po, bid for 3 to 5 days; assay type: ADME, organism-based; settings: in vivo
Outline: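 Healthy male volunteers (n=7, 25–37 y) took clarithromycin 500 mg orally b.i.d. for 3–5 days, with the last dose supervised. Venous blood (lithium heparin) was sampled every 20 min over 0–4 h and every 30 min over 4–8 h, and plasma was assayed by HPLC. Vss = CL × MRT, with CL = dose × F/AUC0-∞ and F taken as 55%. AUCs were calculated by the linear trapezoidal rule.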

[26] = Protein binding in human plasma at 250 mg, po; assay type: ADME, organism-based; settings: read-out: PPB (converted); outline: as §3

Which results are given for `CC[C@H]1OC(=O)[C@H](C)[C@@H](O[C@H]2C[C@@](C)(OC)[C@@H](O)[C@H](C)O2)[C@H](C)[C@@H](O[C@@H]2O[C@H](C)C[C@H](N(C)C)[C@H]2O)[C@](C)(OC)C[C@@H](C)C(=O)[C@H](C)[C@@H](O)[C@]1(C)O` [CLARITHROMYCIN]?
AUC at 8 h [1]: 10600 ng·h/mL; Kp uu [2]: 0.42; Kp uu [3]: 0.39; AUC at 8 h [4]: 920 ng·h/mL; AUC(0-t) at 8 h [5]: 3630 ng·h/mL; AUC [6]: 2220 ng·h/mL; AUC at 24 h [7]: 26800 ng·h/mL; Tmax [8]: 3.8 h; AUC [9]: 840 ng·h/mL; fraction unbound [10]: 0.231; fCmax [11]: 0.58 mg/L; AUC(0-t) at 24 h [12]: 4450 ng·h/mL; fAUC [13]: 5.85 mg·h/L; Tmax [14]: 2.6 h; half-life [15]: 228 min; Cmax [16]: 70 ng/mL; Tmax [17]: 2.6 h; Cmax [18]: 230 ng/mL; Tmax [19]: 3.2 h; fAUC [20]: 2.26 mg·h/L; Vbeta [21]: 94 L; AUC(0-t) [22]: 240 ng·h/mL; Tmax [23]: 3 h; fCmax [24]: 0.31 mg/L; Vdss [25]: 126.5 L; fraction unbound [26]: 0.287
